Test results as given in PMC4224617 (Chemistry & biology, 2014).

Molecular target: T1, Plu2411 (Photorhabdus laumondii, UniProt Q7N4D0)
T1 sequence (Q7N4D0 1-259): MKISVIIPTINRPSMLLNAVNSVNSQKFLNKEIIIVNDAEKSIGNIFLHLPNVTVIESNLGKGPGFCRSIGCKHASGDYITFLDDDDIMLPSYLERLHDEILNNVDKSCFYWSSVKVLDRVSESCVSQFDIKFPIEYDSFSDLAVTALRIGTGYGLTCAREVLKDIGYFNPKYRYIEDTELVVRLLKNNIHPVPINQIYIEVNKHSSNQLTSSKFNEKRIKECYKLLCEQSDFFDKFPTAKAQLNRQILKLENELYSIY
Assay: LC/MS product detection, GT-only reaction
Assay type: biochemical
Conditions: α-UDP-GlcNAc as substrate

| Compound | LC/MS product detection, GT-only reaction |
| --- | --- |
| O=c1ccn([C@@H]2O[C@H](COP(=O)(O)OP(=O)(O)O)[C@@H](O)[C@H]2O)c(=O)[nH]1 [UDP] | In the GT-only reaction, we could detect UDP and free Glc-NAc products |

Molecular target: chicken egg white lysozyme (Gallus gallus, UniProt P00698)
Assay: EnzChek fluorescent lysozyme assay, Dixon plot
Assay type: biochemical
Conditions: not given
In short: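 Substrate: fluorescein-labelled Micrococcus lysodeikticus cells (DQ lysozyme substrate). Run according to the kit's instructions. Ki values determined for oligosaccharide test compounds.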

chicken egg white lysozyme, sequence (P00698 19-147): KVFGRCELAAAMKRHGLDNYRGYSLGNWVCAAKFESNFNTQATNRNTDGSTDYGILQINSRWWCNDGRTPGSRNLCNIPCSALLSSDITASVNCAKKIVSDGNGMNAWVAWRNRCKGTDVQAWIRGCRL

| Ki [µM] | Compound |
| --- | --- |
| 750 ± 410 | CC(=O)N[C@H]1[C@H](O[C@H]2[C@H](O)[C@@H](NC(C)=O)[C@@H]3OC[C@H]2O3)O[C@H](CO)[C@@H](O[C@@H]2O[C@H](COP(=O)(O)O)[C@@H](O)[C@H](O)[C@H]2N)[C@@H]1O [compound 5, 5] |
| 170 ± 130 | CC(=O)N[C@H]1[C@@H]2OC[C@@H](O2)[C@@H](O[C@@H]2O[C@H](CO)[C@@H](O[C@@H]3O[C@H](CO)[C@@H](O)[C@H](O)[C@H]3NC(C)=O)[C@H](O)[C@H]2NC(C)=O)[C@@H]1O [compound 2, 2] |
| 3590 ± 1290 | CC(=O)N[C@H]1[C@@H]2OC[C@@H](O2)[C@@H](O[C@@H]2O[C@H](CO)[C@@H](O)[C@H](O)[C@H]2NC(C)=O)[C@@H]1O [compound 1, 1] |
| 300 ± 270 | CC(=O)N[C@H]1[C@@H]2OC[C@@H](O2)[C@@H](O[C@@H]2O[C@H](CO)[C@@H](O[C@@H]3O[C@H](CO)[C@@H](O[C@@H]4O[C@H](CO)[C@@H](O)[C@H](O)[C@H]4NC(C)=O)[C@H](O)[C@H]3NC(C)=O)[C@H](O)[C@H]2NC(C)=O)[C@@H]1O [compound 3, 3] |
| 400 ± 230 | CC(=O)N[C@H]1[C@H](O[C@H]2[C@H](O)[C@@H](NC(C)=O)[C@@H]3OC[C@H]2O3)O[C@H](CO)[C@@H](O[C@@H]2O[C@H](CO)[C@@H](O)[C@H](O)[C@H]2N)[C@@H]1O [compound 4, 4] |
